# From PubChem BioAssay
# Activity calls are given as the source filed them.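 How the source made its calls, unless noted: active means viability loss from added drug above about 55%, and viability with drug at most 40%, in both replicates (limit read from the data, passing the limit was not always enough); inconclusive means both conditions met in only one replicate; inactive means neither replicate meets both conditions.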
# How the values were obtained:
# [1] = HUVEC growth inhibition – cell-based, human, primary screen (AID 575;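 active means viability at or below 30% in both replicate assays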;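 further: 100% = median of untreated cell wells with 0.1% DMSO on each plate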); settings: HUVEC proliferation, CellTiter-Glo luminescence, 72 h; at 10 µM; stronger effect = lower value
# Method in brief: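 Test system: primary human umbilical vein endothelial cells. Quantity: 1250 cells/well. Compound: single 10 µM dose, 0.1% DMSO, from 5x medium stock. Timing: 72 h treatment at 37 °C. Detection: ATP-based CellTiter-Glo luminescent read. Benchmarks: vehicle and MePR control wells. Format: 384-well plates coated with collagen.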
# [2] = H69AR cell proliferation blockers – human, duplicate replicates, primary screen (AID 580;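 active means viability at or under a set limit in both replicates, limit being median viability minus 3 SD, cut at about 48% in these data, passing the limit was not always enough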;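 further: 100% = mean luminescence of untreated wells and 0% = no signal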); settings: H69AR lung tumor cells viability, ATP luminescence, 72 h; at 10 µM; stronger effect = lower value
# [3] = MRP1 drug-resistance reversers in H69AR cells – cell-based, doxorubicin co-treatment, pilot screen (AID 601); settings: CellTiter-Glo, 72 h, at 10 µM; for differential viability (reversal): stronger effect = higher value
# [4] = yeast transport mutant growth inhibition pilot in 384-well plates, post-Golgi transport modulator project (AID 636; in the data active means inhibition above about 31%); settings: absorbance 615 nm, about 18 h, stronger effect = higher value
# [5] = growth suppression of yeast trafficking mutant, preliminary HTS, modulators of trafficking downstream of Golgi apparatus project, 1536-format plate, OD 615 nm (AID 637; in the data active means inhibition above about 30%); settings: yeast transport mutant growth, absorbance 615 nm, 18 h; stronger effect = higher value
# [6] = H69AR cells + 2 uM doxorubicin, measured here: viability with 2 uM doxorubicin, stronger effect = lower value
# [7] = H69AR cells, compound alone cytotoxicity
SMILES,viability [1],viability [2],differential viability (reversal) ([3]; H69AR cells + 2 uM doxorubicin),"viability [3, 6] [%]","viability [3, 7] [%]",inhibition [4],inhibition [5]
c1ccc(Cn2nnnc2C(c2ccccn2)N2CCOCC2)cc1 (centres undefined),107% (inactive),94.3% (inactive),-2.14% (inactive),96.5,94.3,-3.25% (inactive),-6.51% (inactive)
O=C(NC1=NCCS1)c1nc(-c2ccccc2)n(-c2ccccc2)n1,70.4% (inactive),101% (inactive),8.75% (inactive),92.1,101,-3.73% (inactive),0.63% (inactive)
COc1cc(S(=O)(=O)N(C)C)ccc1F,95.4% (inactive),91.7% (inactive),9.55% (inactive),82.1,91.7,-6.67% (inactive),3.65% (inactive)
c1ccc2c(c1)c1c3n2CCNC3CCC1 (centres undefined),91.1% (inactive),91.4% (inactive),4.74% (inactive),86.7,91.4,-4.13% (inactive),0% (inactive)
CCOc1cc(S(=O)(=O)NCc2ccc3c(c2)OCO3)ccc1F,95.4% (inactive),97.9% (inactive),4.41% (inactive),93.5,97.9,-4.8% (inactive),4.76% (inactive)
CC1(C)C2CCC1(CS(=O)(=O)NCc1ccc(C(=O)O)cc1)C(=O)C2 (centres undefined),103% (inactive),108% (inactive),23.7% (inactive),84.2,108,-0.39% (inactive),3.33% (inactive)
CCOc1ccccc1C(=O)NCCCn1ccnc1,95.3% (inactive),91.9% (inactive),4.38% (inactive),87.5,91.9,-4.42% (inactive),2.7% (inactive)
COCC(=O)Nc1sc2c(c1C(=O)OC)CCC(C)C2 (centres undefined),88.4% (inactive),94.8% (inactive),4.53% (inactive),90.3,94.8,-2.76% (inactive),5.08% (inactive)
CN1/C(=C\C(=O)Nc2cccnc2)c2ccccc2CC1(C)C,99.3% (inactive),86.5% (inactive),-4.08% (inactive),90.6,86.5,-4.4% (inactive),-0.95% (inactive)
COC(=O)c1ccc(C2CC(=O)Nc3cc(OC)c(OC)c(OC)c32)cc1 (centres undefined),83.6% (inactive),89.4% (inactive),11.6% (inactive),77.8,89.4,-3.47% (inactive),0.63% (inactive)
CCOc1ccccc1N(CC(=O)N1CCOCC1)S(=O)(=O)c1ccccc1,108% (inactive),99% (inactive),1.18% (inactive),97.8,99,2.8% (inactive),-4.76% (inactive)
CC(=O)N1C(=O)c2cccc3cccc(c23)C(=O)N1C(C)=O,96.1% (inactive),91.8% (inactive),-1.27% (inactive),93,91.8,-1.05% (inactive),-1.43% (inactive)
O=C(Nc1ccc2c(c1)OCO2)OCc1ccccc1,78.9% (inactive),106% (inactive),11.4% (inactive),94.5,106,-4.4% (inactive),2.22% (inactive)
CC(C)c1ccc(-c2nc(N3CCOCC3)[nH]c(=O)c2C#N)cc1,79.3% (inactive),98% (inactive),1.58% (inactive),96.4,98,-6.4% (inactive),3.33% (inactive)
O=C(c1ncn[nH]1)N1CCN(c2nc(-c3ccccc3)cs2)CC1,104% (inactive),94.5% (inactive),3.58% (inactive),90.9,94.5,-1.73% (inactive),9.68% (inactive)
COc1cccc(C(=O)Nc2cccc(C(=O)N3CCOCC3)c2)c1,97.1% (inactive),90.1% (inactive),13% (inactive),77.1,90.1,-4.68% (inactive),0.32% (inactive)
CCOC(=O)CC(=O)c1cc(OC)c(OC)c(OC)c1,97.1% (inactive),107% (inactive),11.3% (inactive),95.6,107,-0.53% (inactive),-3.49% (inactive)
CC1CN(c2nc3ccccc3nc2C(C#N)C(=O)NCc2ccc3c(c2)OCO3)CC(C)O1 (centres undefined),84.6% (inactive),91.2% (inactive),-5.39% (inactive),96.6,91.2,-4.93% (inactive),4.76% (inactive)
CCc1ccc(CCC(=O)Nc2ccc(C)c(C)c2)o1,102% (inactive),95.1% (inactive),7.16% (inactive),87.9,95.1,-8.4% (inactive),-3.65% (inactive)

SMILES,viability [1],viability [2],differential viability (reversal) ([3]; H69AR cells + 2 uM doxorubicin),"viability [3, 6] [%]","viability [3, 7] [%]",inhibition [4],inhibition [5]
N=c1sc2ccccc2n1-c1ccccc1,102% (inactive),89% (inactive),6.59% (inactive),82.4,89,-3.12% (inactive),3.33% (inactive)
O=C(CCN1CCOCC1)Nc1ccc2c(c1)CCC2,79.7% (inactive),93.7% (inactive),6.83% (inactive),86.8,93.7,-5.26% (inactive),-4.13% (inactive)
CC(C(=O)N1c2ccc(F)cc2CCC1C)N1C(=O)c2ccccc2C1=O (centres undefined),114% (inactive),91.3% (inactive),11.5% (inactive),79.8,91.3,-5.26% (inactive),8.73% (inactive)
C=CCn1c(=O)c(C(=O)Nc2ccccc2C(=O)OCC)c(O)c2ccccc21,84.3% (inactive),33% (active),-26.9% (inactive),60,33,-7.2% (inactive),6.83% (inactive)
COc1ccc(-c2noc(CCC(=O)Nc3nc4ccccc4s3)n2)cc1,88.2% (inactive),88.1% (inactive),-3.04% (inactive),91.1,88.1,2.21% (inactive),7.46% (inactive)
O=C(Oc1ccccc1)c1cccc(COC(=O)c2cnccn2)c1,84.9% (inactive),103% (inactive),14.2% (inactive),88.4,103,-6.13% (inactive),4.13% (inactive)
COCCn1nnnc1C(C(C)C)N(Cc1cccnc1)Cc1ccccc1Cl (centres undefined),96.4% (inactive),83.8% (inactive),34.7% (inactive),49,83.8,-2.34% (inactive),2.06% (inactive)
CCOC(=O)C1=C(C)N(C)C(C)=C(C(=O)OCC)C1c1cccnc1,97.5% (inactive),92.4% (inactive),0.9% (inactive),91.5,92.4,0.79% (inactive),-1.75% (inactive)
O=C(c1ccco1)N1CCN(CC(=O)N(C2CCCCC2)C2CCS(=O)(=O)C2)CC1 (centres undefined),94% (inactive),93.5% (inactive),-4.1% (inactive),97.6,93.5,-4.81% (inactive),-3.17% (inactive)
CSc1nsc(SCC(=O)N2CCc3ccccc32)n1,98.6% (inactive),96.8% (inactive),4.61% (inactive),92.2,96.8,-6.05% (inactive),3.33% (inactive)
CCCc1nc2ccccc2c2nc(N)nn12,99.8% (inactive),94.1% (inactive),12.3% (inactive),81.8,94.1,-5.26% (inactive),0.95% (inactive)
CCN(c1ccccc1)S(=O)(=O)c1ccc(F)cc1C,86.5% (inactive),90.4% (inactive),7.2% (inactive),83.2,90.4,-1.04% (inactive),-5.71% (inactive)
CCCSc1nc(N)c(C#N)c(-c2ccc(C)cc2)c1C#N,79.6% (inactive),70.3% (inactive),-10.1% (inactive),80.4,70.3,-2.67% (inactive),4.76% (inactive)
CCOC(=O)CSC1=C(C#N)C(c2ccc(C)cc2)C(C(=O)OC)C(=O)N1 (centres undefined),81.7% (inactive),91.1% (inactive),1.55% (inactive),89.6,91.1,-1.2% (inactive),-5.56% (inactive)
C=C(C)Cn1c(CCNC(=O)CC)nc2ccccc21,100% (inactive),104% (inactive),12.7% (inactive),91.4,104,-3.95% (inactive),-0.63% (inactive)
O=C1c2ccccc2C(=O)N1CCC(=O)N1CCc2ccccc21,101% (inactive),87.3% (inactive),-5.43% (inactive),92.7,87.3,-4.53% (inactive),5.08% (inactive)
COC(=O)Cc1c(C)c2ccc(OCC(=O)N3CCOCC3)cc2oc1=O,107% (inactive),100% (inactive),12.4% (inactive),87.8,100,-4.67% (inactive),17% (inactive)
O=C(CSc1nc2c(sc3ccccc32)c(=O)n1Cc1ccco1)NCC1CCCO1 (centres undefined),78.8% (inactive),81.2% (inactive),-4.63% (inactive),85.8,81.2,-1.17% (inactive),5.71% (inactive)
